In general, inhibition refers to how much of the control response was suppressed. A word on the IC50: it is the concentration that gives 50% inhibition.

This passage reports inhibition and IC50 results from ChEMBL document CHEMBL2331096, “Montmorillonite K-10 catalyzed green synthesis of 2,6-unsubstituted dihydropyridines as potential inhibitors of PDE4” (Eur J Med Chem, 2013).

T1 sequence (Q07343 whole entry): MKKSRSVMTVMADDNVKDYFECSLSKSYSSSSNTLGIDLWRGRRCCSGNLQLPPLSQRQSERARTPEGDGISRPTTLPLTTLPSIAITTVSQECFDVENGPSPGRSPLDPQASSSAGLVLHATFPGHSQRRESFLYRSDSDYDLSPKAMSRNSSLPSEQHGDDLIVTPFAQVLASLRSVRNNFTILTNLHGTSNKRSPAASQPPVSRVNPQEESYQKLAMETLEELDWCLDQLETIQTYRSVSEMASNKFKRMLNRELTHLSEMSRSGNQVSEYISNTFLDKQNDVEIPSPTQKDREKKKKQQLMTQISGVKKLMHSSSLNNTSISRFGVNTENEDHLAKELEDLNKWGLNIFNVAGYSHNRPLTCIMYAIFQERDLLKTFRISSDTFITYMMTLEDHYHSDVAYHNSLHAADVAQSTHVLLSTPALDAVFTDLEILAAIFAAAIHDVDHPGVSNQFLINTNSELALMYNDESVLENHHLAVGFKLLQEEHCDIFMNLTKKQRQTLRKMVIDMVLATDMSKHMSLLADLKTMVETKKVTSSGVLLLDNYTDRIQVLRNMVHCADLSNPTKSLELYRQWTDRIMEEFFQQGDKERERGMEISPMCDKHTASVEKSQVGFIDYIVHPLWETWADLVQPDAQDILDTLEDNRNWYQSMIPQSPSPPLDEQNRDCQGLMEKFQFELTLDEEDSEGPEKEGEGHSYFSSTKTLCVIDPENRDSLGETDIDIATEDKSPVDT

One test concerns the target T1, 3',5'-cyclic-AMP phosphodiesterase 4B (Homo sapiens, UniProt Q07343). Description: Inhibition of recombinant His-tagged PDE4B (unknown origin) expressed in Sf9 cells using cAMP as substrate at 30 uM incubated for 15 mins prior to substrate addition measured after 1 hr by luminescence-based assay. A digest of the protocol:
(§1)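 His-tagged PDE4B made in baculovirus-infected Sf9 cells (lysed 48 h post-infection) and purified on Ni-NTA with imidazole elution. Enzyme (10 ng) pre-incubated 15 min with compound or DMSO vehicle, then 1 h with cAMP substrate; reaction stopped, detection reagent added for 10 min in dark, luminescence (RLU) read. Percent inhibition calculated from RLU relative to vehicle control.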
On to `CCOC(=O)C1=CN(c2ccc(OC)cc2OC)C=C(C(=O)OCC)C1c1ccc(F)c(F)c1`, for which the inhibition is 69.2%. Same read-out and setting: next, `CCOC(=O)C1=CN(c2ccc(OC)cc2)C=C(C(=O)OCC)C1c1ccc(F)c(F)c1`: 78.7%; `CCOC(=O)C1=CN(c2ccccc2OC)C=C(C(=O)OCC)C1c1ccccc1`: 29.9%. For `CCOC(=O)C1=CN(c2ccccc2OC)C=C(C(=O)OCC)C1c1ccc(F)c(F)c1`, the inhibition amounted to 46%. For the compound `CCOC(=O)C1=CN(c2ccccc2OC)C=C(C(=O)OCC)C1c1cccc(Cl)c1`, the inhibition worked out at 30.4%.

As for `CCOC(=O)C1=CN(c2ccc(OC)cc2)C=C(C(=O)OCC)C1c1ccc(Br)cc1`, the inhibition was 35.1%.

As for `CCOC(=O)C1=CN(c2ccc(OC)cc2)C=C(C(=O)OCC)C1c1ccccc1`, the inhibition stood at 39.3%. With `CCOC(=O)C1=CN(c2ccc(OC)cc2)C=C(C(=O)OCC)C1c1ccc(F)cc1`, the inhibition worked out at 40.2%. Consider `CCOC(=O)C1=CN(c2ccc(OC)cc2)C=C(C(=O)OCC)C1c1cccc(Br)c1`, for which the inhibition turned out to be 42%. For the compound `CCOC(=O)C1=CN(c2ccccc2OC)C=C(C(=O)OCC)C1c1ccc(Br)cc1`, the inhibition stood at 78.4%. Turning to `CCOC(=O)C1=CN(c2ccccc2OC)C=C(C(=O)OCC)C1c1ccc(OC)cc1`, the inhibition was determined as 59.2%. On to `CCOC(=O)C1=CN(c2ccccc2OC)C=C(C(=O)OCC)C1c1ccc(F)cc1`, for which the inhibition came to 33.4%. Turning to `CCOC(=O)C1=CN(c2cccc(Cl)c2)C=C(C(=O)OCC)C1c1ccc(F)cc1`, the inhibition came out at 44.2%. On the same count and under the same terms, to `CCOC(=O)C1=CN(c2ccccc2OC)C=C(C(=O)OCC)C1c1cccc(Br)c1` belongs 37.3%.

The target of the next test is T1, 3',5'-cyclic-AMP phosphodiesterase 4B. As to the kind of experiment: Inhibition of recombinant His-tagged PDE4B (unknown origin) expressed in Sf9 cells using cAMP as substrate incubated for 15 mins prior to substrate addition measured after 1 hr by luminescence-based assay. A digest of the protocol:
as §1
`CCOC(=O)C1=CN(c2ccccc2OC)C=C(C(=O)OCC)C1c1ccc(Br)cc1`: the concentration for half-maximal inhibition (IC50) is greater than 5 µM and the inhibition result was “Dose-dependent effect”.
